Measured values from different studies.
Compare with care: the assays were run in different laboratories. ≈ marks a conversion by molar mass, not a printed value.

Compound	tested on	assay	system	conditions	measurement	result
OC(Cn1cncn1)(Cn1cncn1)c1ccc(F)cc1F	Aspergillus niger	microbial growth	ATCC16404	–	MIC	128 µg/mL (≈ 418 µM)
CCCCCOc1ccc(-c2cc(-c3ccc(C(=O)N[C@H]4C[C@@H](O)[C@@H](O)NC(=O)[C@@H]5[C@@H](O)[C@@H](C)CN5C(=O)[C@H]([C@H](O)CC(N)=O)NC(=O)[C@H]([C@H](O)[C@@H](O)c5ccc(O)c(OS(=O)(=O)O)c5)NC(=O)[C@@H]5C[C@@H](O)CN5C(=O)[C@H]([C@@H](C)O)NC4=O)cc3)no2)cc1	Lodderomyces parapsilosis	biofilm formation	–	16 µg/mL	inhibition	49%
O=C(c1ccc(F)cc1)c1c[nH]c2ncc(-c3ccnc(N4CCNCC4)c3)cc12	MRC5	cell growth or viability, MTT	–	10 µM, 48 h	viability	90.1%
CN[C@H](CC(C)C)C(=O)N[C@H]1C(=O)N[C@@H](CC(N)=O)C(=O)N[C@H]2C(=O)N[C@H]3C(=O)N[C@H](C(=O)N[C@H](C(=O)O)c4cc(O)cc(O)c4-c4cc3ccc4O)[C@H](O)c3ccc(c(Cl)c3)Oc3cc2cc(c3O[C@@H]2O[C@H](CO)[C@@H](O)[C@H](O)[C@H]2O[C@H]2C[C@](C)(N)[C@H](O)[C@H](C)O2)Oc2ccc(cc2Cl)[C@H]1O	Bacteroides fragilis	microbial growth, agar dilution	–	48 h	MIC	> 16 µg/mL
[O-][N+]1=C(c2ccc(Cl)cc2)C2=NCCN2c2ccccc21	Bacteroides fragilis	microbial growth	–	–	MIC50	≤ 0.06 µg/mL
O=c1c2ccccc2[se]n1-c1ccccc1	MRC5	cell growth or viability, MTT	–	125 µM, 72 h	inhibition	56%
COc1ccc(C(=O)c2c[nH]c3ncc(-c4ccc(N5CCN(C(=O)OC(C)(C)C)CC5)nc4)cc23)cc1	MRC5	cell growth or viability, MTT	–	10 µM, 48 h	viability	80.2%
Nc1ccn(C[C@@H](CO)OCP(=O)(O)O)c(=O)n1	Human alphaherpesvirus 1	cytopathic effect	HEL	–	EC50	2000 nM
